Experimental data published in ChEMBL document CHEMBL5150051, “Identification and Characterization of a Novel Indoleamine 2,3-Dioxygenase 1 Protein Degrader for Glioblastoma” (J Med Chem, 2022).
Activity calls are given as the source filed them. The rule behind the calls is not given here.

How the values were obtained:
[1] = target: T1, Protein cereblon/Indoleamine 2,3-dioxygenase 1 (Homo sapiens, UniProt P14902+Q96SW2); test: Protac activity at CRBN/IDO1 in IFNgamma-stimulated human U87 cells assessed as decrease in kynurenine level measured after 24 hrs by Ehrlich's test; type: cell-based; conditions: DDE = dose-dependent effect
Method in brief: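 U87 or GBM43 cells given compound together with 50 ng/mL IFNγ for 24 h. Supernatant kynurenine was measured with Ehrlich's reagent. Cells cultured without IFNγ served as control.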
Target sequence in this assay (P14902 whole entry, looked up): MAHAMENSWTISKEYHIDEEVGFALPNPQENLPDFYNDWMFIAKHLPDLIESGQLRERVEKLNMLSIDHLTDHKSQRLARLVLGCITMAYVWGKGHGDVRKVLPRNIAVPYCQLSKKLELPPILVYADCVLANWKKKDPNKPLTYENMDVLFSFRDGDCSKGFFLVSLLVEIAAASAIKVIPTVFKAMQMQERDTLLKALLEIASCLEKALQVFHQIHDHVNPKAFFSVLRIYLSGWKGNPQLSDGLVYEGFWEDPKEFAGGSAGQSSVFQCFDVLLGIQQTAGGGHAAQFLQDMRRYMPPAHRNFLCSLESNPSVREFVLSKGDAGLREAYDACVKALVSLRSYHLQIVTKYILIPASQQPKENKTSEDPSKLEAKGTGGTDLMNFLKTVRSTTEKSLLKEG
Target sequence in this assay (Q96SW2 whole entry, looked up): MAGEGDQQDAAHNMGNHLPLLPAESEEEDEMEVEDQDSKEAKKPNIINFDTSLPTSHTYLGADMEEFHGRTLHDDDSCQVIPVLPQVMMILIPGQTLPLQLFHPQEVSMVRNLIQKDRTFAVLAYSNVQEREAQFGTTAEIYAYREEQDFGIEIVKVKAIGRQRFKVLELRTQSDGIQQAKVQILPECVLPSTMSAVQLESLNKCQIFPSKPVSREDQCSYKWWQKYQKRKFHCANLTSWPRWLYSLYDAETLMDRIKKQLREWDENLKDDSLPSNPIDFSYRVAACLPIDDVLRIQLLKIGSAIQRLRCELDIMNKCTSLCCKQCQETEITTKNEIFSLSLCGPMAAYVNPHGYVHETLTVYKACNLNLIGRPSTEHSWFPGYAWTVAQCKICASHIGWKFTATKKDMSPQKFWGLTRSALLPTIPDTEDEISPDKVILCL

[2] = target: T1, Protein cereblon/Indoleamine 2,3-dioxygenase 1; test: Protac activity at IDO1/CRBN in IFNgamma-stimulated human PBMC cells isolated form GBM patient assessed as IDO1 degradation by measuring decrease in intracellular protein level measured after 24 hrs by Western blotting analysis; type: cell-based; conditions: DDE = dose-dependent effect
Target sequence in this assay (P14902 whole entry, looked up): as the sequence (P14902 whole entry, looked up) above
Target sequence in this assay (Q96SW2 whole entry, looked up): as the sequence (Q96SW2 whole entry, looked up) above

[3] = Drug uptake in C57BL/6 mouse pancreas at 100 mg/kg, ip treated 5 days/week for 3 weeks by LC/MS/MS analysis; type: ADME, organism-based; conditions: in vivo, 504 h
[4] = target: T1, Protein cereblon/Indoleamine 2,3-dioxygenase 1; test: Protac activity at IDO1/CRBN in IFNgamma-stimulated human U87 cells assessed as IDO1 degradation measured after 24 hrs by Western blotting analysis; type: cell-based
Method in brief: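 U87 cells given human IFNγ 50 ng/mL for 24 h to induce IDO1, then PROTAC over a dose range starting at 0.01 μM and rising to 30 μM for 24 h. Western blot read-out. IDO1 band densitometry normalized to untreated samples and fitted to give DC50, the concentration giving 50% IDO1 degradation. n = 3 independent experiments, mean ± SEM.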
Target sequence in this assay (P14902 whole entry): as the sequence (P14902 whole entry, looked up) above
Target sequence in this assay (Q96SW2 whole entry): as the sequence (Q96SW2 whole entry, looked up) above

[5] = Toxicity in C57BL/6 mouse assessed as body weight change at 10 to 100 mg/kg, ip treated 5 days/week for 3 weeks; type: organism-based; conditions: in vivo, 504 h, dose 10-100 mg/kg
Method in brief: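 Male C57BL/6 mice dosed ip with vehicle or compound at 10, 25, 50 or 100 mg/kg, 5 days/week for 3 weeks. Body weight recorded every 2–3 days. n = 3 mice/dose, mean ± SEM.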

[6] = Cmax in C57BL/6 mouse plasma at 25 mg/kg, ip; type: ADME, organism-based; set-up: dose 25 mg/kg, route ip
[7] = Toxicity in C57BL/6 mouse assessed as mortality at 100 mg/kg, ip treated 5 days/week for 3 weeks; type: organism-based; conditions: in vivo, 504 h
[8] = target: Indoleamine 2,3-dioxygenase 1 (Homo sapiens, UniProt P14902); test: Inhibition of human IDO1 expressed in Escherichia coli BL21(DE3) using D-tryptophan as substrate assessed as formation of kynurenine production; conditions: DDE = dose-dependent effect
[9] = target: T1, Protein cereblon/Indoleamine 2,3-dioxygenase 1; test: Protac activity at CRBN/IDO1 in enzyme-null cDNA transfected in human U87 cells assessed as IDO1 degradation by measuring decrease in protein level measured at 0.1 to 10 uM after 24 hrs by Western blotting analysis; type: cell-based; conditions: dose 0.1-10 µM
Target sequence in this assay (P14902 whole entry, looked up): as the sequence (P14902 whole entry, looked up) above
Target sequence in this assay (Q96SW2 whole entry, looked up): as the sequence (Q96SW2 whole entry, looked up) above

Ido1/Crbn (Mus musculus) = Ido1/Crbn (Mus musculus) (UniProt P28776+Q8C7D2); test: Protac activity at CRBN/IDO1 non-enzyme mediated p65 phosphorylation in mouse GL261 cells expressing IDO1 cDNA measured at 0.1 to 10 uM after 24 hrs by Western blotting analysis; conditions: dose 0.1-10 µM
[10] = target: T1, Protein cereblon/Indoleamine 2,3-dioxygenase 1; test: Protac activity at IDO1/CRBN in IFNgamma-stimulated human GBM43 cells assessed as IDO1 degradation by measuring decrease in protein level measured after 24 hrs by Western blotting analysis; type: cell-based; conditions: GBM, dose 0.1-10 µM, DDE = dose-dependent effect
Method in brief: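 GBM43 cells stimulated with 50 ng/mL human IFNγ for 24 h, then treated across 0.01 to 30 μM for 24 h. IDO1 was quantified by western blot densitometry as percent of IFNγ-induced untreated level. DC50 came from the dose-response curve; n = 3 independent experiments, mean ± SEM.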
Target sequence in this assay (P14902 whole entry, looked up): as the sequence (P14902 whole entry, looked up) above
Target sequence in this assay (Q96SW2 whole entry, looked up): as the sequence (Q96SW2 whole entry, looked up) above

[11] = target: T1, Protein cereblon/Indoleamine 2,3-dioxygenase 1; test: Protac activity at CRBN/IDO1-FLAG expressed in human U87 cells assessed as IDO1 degradation at 10 uM measured in presence of IDO1 inhibitor BGB-7204 by immunoprecipitated ubiquitination assay; type: cell-based
Target sequence in this assay (P14902 whole entry, looked up): as the sequence (P14902 whole entry, looked up) above
Target sequence in this assay (Q96SW2 whole entry, looked up): as the sequence (Q96SW2 whole entry, looked up) above

[12] = Half life in C57BL/6 mouse brain at 25 mg/kg, ip; type: ADME, organism-based
[13] = target: T1, Protein cereblon/Indoleamine 2,3-dioxygenase 1; test: Protac activity at CRBN/IDO1-HA expressed in human U87 cells assessed as IDO1 degradation measured at 1 to 10 uM after 24 hrs by Western blotting analysis; type: cell-based; conditions: dose 1-10 µM
Target sequence in this assay (P14902 whole entry, looked up): as the sequence (P14902 whole entry, looked up) above
Target sequence in this assay (Q96SW2 whole entry, looked up): as the sequence (Q96SW2 whole entry, looked up) above

[14] = target: T1, Protein cereblon/Indoleamine 2,3-dioxygenase 1; test: Protac activity at IDO1/CRBN in IFNgamma-stimulated human GBM6 cells assessed as IDO1 degradation measured after 24 hrs by Western blotting analysis; type: cell-based; conditions: dose 0.1-10 µM, DDE = dose-dependent effect
[15] = target: T1, Protein cereblon/Indoleamine 2,3-dioxygenase 1; test: Protac activity at IDO1/CRBN in IFNgamma-stimulated human GBM43 cells assessed as IDO1 degradation by measuring decrease in protein level measured at 10 uM for 16 to 96 hrs by Western blotting analysis; type: cell-based; conditions: GBM43 cell, time 16-96 hrs
[16] = target: T1, Protein cereblon/Indoleamine 2,3-dioxygenase 1; test: Protac activity at CRBN/IDO1 in IFNgamma-stimulated human PC-3 cells assessed as decrease in kynurenine level at 10 uM measured after 24 hrs by Ehrlich's test; type: cell-based
[17] = Drug uptake in C57BL/6 mouse pancreas at 50 mg/kg, ip treated 5 days/week for 3 weeks by LC/MS/MS analysis; type: ADME, organism-based; conditions: in vivo, 504 h
[18] = target: T1, Protein cereblon/Indoleamine 2,3-dioxygenase 1; test: Protac activity at CRBN/IDO1 non-enzyme mediated NF-kappaB signal in IFNgamma-stimulated human GBM43 cells assessed as decrease in p65 phosphorylation at 0.1 to 10 uM measured after 24 hrs Western blotting assay; type: cell-based; conditions: GBM43 cell, dose 0.1-10 µM
Method in brief: (§1)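 IFNγ-stimulated cells were induced for 24 h, then treated at several concentrations for 24 h. Lysates were western blotted for IDO1, phospho-p65, total p65 and GAPDH.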

[19] = target: T1, Protein cereblon/Indoleamine 2,3-dioxygenase 1; test: Protac activity at IDO1/CRBN in IFNgamma-stimulated human PANC-1 cells assessed as IDO1 degradation by measuring decrease in intracellular protein level measured after 24 hrs by Western blotting analysis; type: cell-based; conditions: dose 1-10 µM, DDE = dose-dependent effect
[20] = Drug uptake in C57BL/6 mouse serum at 10 to 100 mg/kg, ip treated 5 days/week for 3 weeks by LC/MS/MS analysis; type: ADME, organism-based; conditions: in vivo, 504 h, dose 10-100 mg/kg
Method in brief: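 Male C57BL/6 mice dosed ip at 10, 25, 50 or 100 mg/kg, 5 days/week for 3 weeks, alongside vehicle. After 3 weeks, serum and brain homogenate were analysed by mass spectrometry for drug level; mean ± SEM, n = 3 mice/dose.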

[21] = target: T1, Protein cereblon/Indoleamine 2,3-dioxygenase 1; test: Protac activity at CRBN/IDO1 non-enzyme mediated NF-kappaB signal in IFNgamma-stimulated human U87 cells assessed as decrease in p65 phosphorylation at 0.1 to 10 uM measured after 24 hrs Western blotting assay; type: cell-based; conditions: dose 0.1-10 µM; method in brief: as §1
[22] = target: T1, Protein cereblon/Indoleamine 2,3-dioxygenase 1; test: Protac activity at IDO1/CRBN in IFNgamma-stimulated human DIPG007 cells assessed as IDO1 degradation measured after 24 hrs by Western blotting analysis; type: cell-based; conditions: HSJD-DIPG-007, dose 0.1-10 µM, DDE = dose-dependent effect
[23] = target: T1, Protein cereblon/Indoleamine 2,3-dioxygenase 1; test: Binding affinity to CRBN/IDO1 (unknown origin) assessed as ternary complex affinity by bio-layer interferometry assay; type: protein assay
Method in brief: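 For the ternary complex, compound was preincubated with a 25-fold molar excess of CRBN, and binding of this binary complex to IDO1 was followed in real time.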

[24] = target: T1, Protein cereblon/Indoleamine 2,3-dioxygenase 1; test: Protac activity at CRBN/IDO1-HA expressed in human U87 cells assessed as IDO1 degradation in intracellular cytoplasmic compartment measured at 1 to 10 uM after 24 hrs by Western blotting analysis; type: subcellular; conditions: Cytoplasm, dose 1-10 µM

Indoleamine 2,3-dioxygenase 1, sequence (P14902 whole entry, looked up): as the sequence (P14902 whole entry, looked up) above
Ido1/Crbn (Mus musculus), sequence (P28776 whole entry, looked up): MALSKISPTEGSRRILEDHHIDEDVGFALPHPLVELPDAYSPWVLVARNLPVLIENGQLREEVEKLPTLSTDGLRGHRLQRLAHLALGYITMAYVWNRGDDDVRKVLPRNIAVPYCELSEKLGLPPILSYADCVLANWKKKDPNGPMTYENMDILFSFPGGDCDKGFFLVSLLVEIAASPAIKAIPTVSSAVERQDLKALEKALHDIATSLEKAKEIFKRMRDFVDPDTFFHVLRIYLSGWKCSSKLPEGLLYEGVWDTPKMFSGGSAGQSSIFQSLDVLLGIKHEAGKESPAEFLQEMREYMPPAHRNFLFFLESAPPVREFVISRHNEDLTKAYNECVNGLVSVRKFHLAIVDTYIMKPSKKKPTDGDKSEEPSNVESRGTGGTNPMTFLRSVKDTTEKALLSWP
Ido1/Crbn (Mus musculus), sequence (Q8C7D2 whole entry, looked up): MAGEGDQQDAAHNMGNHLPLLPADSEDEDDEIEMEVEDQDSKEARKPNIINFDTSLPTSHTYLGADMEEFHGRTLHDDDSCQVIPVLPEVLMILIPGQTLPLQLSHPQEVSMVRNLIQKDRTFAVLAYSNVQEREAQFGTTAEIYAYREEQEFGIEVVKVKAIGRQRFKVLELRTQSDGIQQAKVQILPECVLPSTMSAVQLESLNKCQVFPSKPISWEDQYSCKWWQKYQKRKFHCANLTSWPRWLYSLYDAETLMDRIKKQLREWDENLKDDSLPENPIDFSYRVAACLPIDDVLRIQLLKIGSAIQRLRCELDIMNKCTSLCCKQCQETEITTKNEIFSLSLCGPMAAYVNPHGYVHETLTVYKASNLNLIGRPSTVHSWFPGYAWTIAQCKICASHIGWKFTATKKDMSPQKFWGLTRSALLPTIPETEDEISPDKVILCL

C[C@@H](C(=O)Nc1ccc(OC2CCN(C(=O)CCOCCOCCNc3cccc4c3C(=O)N(C3CCC(=O)NC3=O)C4=O)CC2)cc1)[C@H]1CC[C@@H](c2ccnc3ccc(F)cc32)CC1 (stereo not given in full)
inhibition [1]: Dde | Activity [2]: Dde | Drug uptake [3]: Active | EC50 [4]: 329 nM | Activity [5]: Non-Toxic | Cmax [6]: 365 µM | Activity [7]: Toxic | Activity [8]: Dde | Activity [9]: Active | inhibition (Ido1/Crbn (Mus musculus)): Active | Activity [10]: Dde | Activity [11]: Active | half-life [12]: 8.3 h | Activity [13]: Active | Activity [14]: Dde | Activity [15]: Active | inhibition [16]: Active | Drug uptake [17]: Active | inhibition [18]: Active | Activity [19]: Dde | Drug uptake [20]: Active | Activity [21]: Active | Activity [22]: Dde | K [23]: 117 nM | Activity [24]: Active
